Kir21 block: Kir2.1 (mouse) channel inhibition. P35561. HEK293-Kir2.1, FluxOR thallium flux fluorescence; stronger effect = lower value. B-score at 10 µM. actives 0.85% (n = 310,000);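 active = fluorescence ratio B-score at or below minus 3 SD of library scores, with starting-brightness B-score within 2 SD, cut at about -4.2 in these data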;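 also: channel flux triggered by added potassium and thallium sulfate stimulus; B-score of peak minus minimum fluorescence over baseline after thallium stimulus; more negative B-score means stronger Kir2.1 block with less thallium influx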
KCNQ1 block: human KCNQ1 channel inhibition | B-score at 10 µM | CHO-K1 KCNQ1, FluxOR thallium flux fluorescence; stronger effect = higher value | AID 2642 | actives 1.3% (n = 310,000) | P51787;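 active = compounds whose thallium flux B-score, printed positive for inhibition, exceeds three library SD while starting fluorescence stays within three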;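 also: channel opened by potassium depolarization with thallium stimulus after 20 min compound exposure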
KCNQ1 act: potentiates or activates the human KCNQ1 potassium channel; P51787; CHO-K1 KCNQ1, thallium flux FluxOR fluorescence; stronger effect = higher value; B-score at 10 µM; actives 0.35% (n = 310,000); AID 2648;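 active = fluorescence ratio B-score, a plate-corrected score, at least three library SD, with initial intensity B-score within 5 SD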
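assay system = KCNQ1-transfected CHO-K1 cells | medium = assay buffer with matched DMSO | probe or stimulus = depolarizing K+/Tl+ stimulus, K2SO4 and Tl2SO4 each 12.5 mM in 5x stock | dosing = single dose | incubation = dye 90 min, compound 20 min, room temperature | detection = kinetic FluxOR fluorescence, 10 s baseline plus 110 s post-stimulus | evaluation = ratio B score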
hERG protect: compounds protecting human hERG from proarrhythmic drug block; Q12809; AID 1511; actives 0.51% (n = 310,000); CHO-hERG, FluxOR thallium flux, dofetilide IC70 present; activation (rescue from dofetilide block), less the hit threshold, % at 10 µM;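 active = activation above the mean of controls blocked by dofetilide plus 5 SD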;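 also: thallium influx through hERG after potassium depolarization seen as dye fluorescence rise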
KCNK9 inh: inhibitors of human KCNK9 two-pore domain potassium channel; actives 1.2% (n = 310,000); B-score at 10 µM; HEK293 KCNK9, FluxOR thallium flux fluorescence; stronger effect = lower value; Q9NPC2;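 active = ratio B-score over 3 SD below the library mean, with starting fluorescence within 5 SD of its mean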;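 also: negative B-score means less thallium flux so channel inhibition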
KCNK3 inh: human KCNK3 channel inhibition, primary screen; actives 0.84% (n = 340,000); CHO-KCNK3 thallium flux, FluxOR fluorescence; stronger effect = lower value; O14649; B-score at 10 µM; AID 602410;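 active = B-score under library mean minus 4 SD, starting fluorescence ratio at most library mean plus 5 SD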;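 also: more negative B-score means stronger inhibition of thallium flux through KCNK3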
Target sequence (O14649 whole entry, looked up): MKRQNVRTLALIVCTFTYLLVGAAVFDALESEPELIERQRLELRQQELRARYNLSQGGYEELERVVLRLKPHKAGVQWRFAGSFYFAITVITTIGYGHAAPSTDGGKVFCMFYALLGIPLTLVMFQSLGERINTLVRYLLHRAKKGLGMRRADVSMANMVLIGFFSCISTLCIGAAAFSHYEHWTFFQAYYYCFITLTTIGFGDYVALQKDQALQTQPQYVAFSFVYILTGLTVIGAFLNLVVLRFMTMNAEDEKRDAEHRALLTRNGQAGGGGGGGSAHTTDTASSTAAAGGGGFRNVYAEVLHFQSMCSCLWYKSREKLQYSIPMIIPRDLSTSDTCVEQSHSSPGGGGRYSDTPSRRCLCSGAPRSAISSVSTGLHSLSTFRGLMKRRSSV
Numbers stand for hits; n = inactive; x = no result given; ! = a repeat was not active. Hits are enriched below; roughly 3.7% of the tested compounds scored in any of these assays.

SMILES	Kir21 block	KCNQ1 block	KCNQ1 act	hERG protect	KCNK9 inh	KCNK3 inh
O=C(COc1ccc(Br)cc1Br)NC(=S)N1CCCc2ccccc21	n	n	n	6.8	n	n
COc1ccccc1C(=O)NNC(=S)NC(=O)c1cccs1	n	n	10	n	n	n
COc1ccc(Cl)cc1C=CC=Nc1ccccc1O	x	x	x	x	x	n
COc1ccc(CNC(=O)C2CCN(C(=O)c3cccc(Cl)c3)CC2)cc1	n	n	n	n	n	n
COc1ccc(-c2oc3cccnc3c2C#CCO)cc1	n	n	n	n	n	n
Cc1cccc(NC(=O)c2cccc(NS(=O)(=O)c3ccc(Cl)cc3)c2)c1	n	10	n	n	n	n
N#CC(C(=O)NCCc1ccccc1)c1nc2ccccc2nc1N1CCCCC1 (centres undefined)	n	n	n	n	n	n
CN1CCN(C2=Cc3ccccc3Sc3cc(F)ccc32)CC1	-8.4	n	n	n	n	n
COc1cc(OC)cc(C(=O)NNC(=O)C(=O)Nc2cc(OC)c(Cl)cc2OC)c1	n	n	32	51	n	n
Cc1ccc(S(C)(=O)=N/C=C2\C(=O)c3sccc3N(C)S2(=O)=O)cc1 (centres undefined)	n	n	n	n	n	n
CN(C)C(C)(C)C#CCC(c1ccccc1)c1ccccc1	-5	n	n	n	n	n
CC(NC(=O)CCCCCNC(=O)N1CCn2c1nc1ccccc12)c1ccccc1 (centres undefined)	n	n	n	n	n	n
COc1ccccc1-c1cnnc(N/N=C/c2ccc(-c3cccc(Br)c3)o2)n1	n	n	n	n	-6.8	n
N/C(CSc1nc(-c2ccccc2)c(-c2ccccc2)o1)=N\O	n	8	n	n	-7.2	n
Cc1cc(C#N)c(C)n1-c1cc(S(=O)(=O)N2CCOCC2)ccc1N1CCCC1	n	n	n	n	n	n
CC(C)(C)N(Cc1ccccc1)C(=O)COC(=O)/C=C/c1ccc2c(c1)OCO2	x	x	x	x	x	n
CCOC(=O)c1cc(-c2ccccc2)n(CC2CC(c3ccc(OC)cc3)=NO2)n1 (centres undefined)	n	n	n	n	n	n
CCCC(NC(=O)Cc1c(C)c2c(cc(C)c3c(C)coc32)oc1=O)C(=O)O (centres undefined)	n	n	n	n	n	n
CC(C)n1c(SCC(=O)N2CCN(C)CC2)nc2c1c(=O)n(C)c(=O)n2C	n	n	n	n	n	n
CC(=O)NCC(=O)N1CCCC(C(=O)c2ccc(Oc3ccccc3)cc2)C1 (centres undefined)	n	n	n	n	n	n
O=C(COC(=O)COc1ccc2ccccc2c1)NCC(F)(F)F	n	n	n	n	n	n
COc1cc(C(=O)N2c3ccccc3CCC2C)cc(OC)c1OC (centres undefined)	n	n	n	n	n	n
CCOc1ccc(N2C(=O)CC(N(Cc3ccco3)C(C)=O)C2=O)cc1 (centres undefined)	n	n	n	n	n	n
Cc1ccc(OCCN2C(=O)c3ccccc3C2=O)c([N+](=O)[O-])c1	n	n	9	n	n	n
Oc1c(Cl)cc(Cl)cc1/C=N/c1nccs1	n	n	9	n	n	n
SMILES	Kir21 block	KCNQ1 block	KCNQ1 act	hERG protect	KCNK9 inh	KCNK3 inh
COc1ccc(N2CCN(S(=O)(=O)c3ccc(OC)cc3)CC2)cc1	n	n	n	n	n	n
O=C(c1ccc(-c2ccc(Cl)cc2)o1)N1CCN(c2ccc([N+](=O)[O-])cc2Cl)CC1	n	7	n	n	n	n
COc1ccccc1NC(=O)c1ccc(CN(c2cc(Cl)ccc2C)S(=O)(=O)c2ccccc2)cc1	n	n	n	n	n	n
CCN(CC)S(=O)(=O)c1cc(C(=O)Nc2cc(S(=O)(=O)N3CCOCC3)ccc2N2CCN(C)CC2)ccc1C	x	x	x	x	x	n
CCCCN(CCCC)S(=O)(=O)c1ccc(SCC(=O)OCC)c([N+](=O)[O-])c1	n	n	n	n	n	n
CC(=O)OCCn1c2nc(=O)[nH]c(=O)c-2nc2cc(C)c(C)cc21	n	37	n	n	n	n
CC1CC(C)CN(c2ncc3c(n2)CC(c2ccc(Cl)cc2)CC3=O)C1 (centres undefined)	n	6	n	n	n	n
Cc1ccc(C)c(OCC(O)CN2CCc3ccccc3C2)c1C (centres undefined)	-5.68	n	n	n	n	n
CCCCN1C[C@H](Cc2ccccc2)[C@@H](CC(=O)NCc2ccc(OC)cc2)C1=O	n	n	n	n	n	n
CC(C)(C)NC(=O)C(=O)NNC(=O)COc1ccc(Br)cc1	n	n	8	5.1	n	n
Cc1c(N=Nc2c(-c3ccc([N+](=O)[O-])cc3)[nH]n(C(N)=S)c2=O)cccc1[N+](=O)[O-]	x	x	x	x	x	n
CCN(CCn1cccn1)Cc1cn[nH]c1-c1cccc2ccccc12	n	n	n	n	n	n
CC(C)=CCC/C(C)=C/COc1c2occc2cc2ccc(=O)oc12	x	x	x	x	x	-9.82
CCCSc1nc(N)cc(=O)[nH]1	n	n	n	4.7	n	n
COCCN1C(=O)C(CC(=O)Nc2ccc(C(C)=O)cc2)SC1=Nc1ccccc1 (centres undefined)	n	n	n	n	n	n
COc1ccccc1NC(=O)CSc1ccc(-c2ccc(-n3cccn3)cc2)nn1	n	n	n	n	n	n
Cc1ccc(C(=O)NC2CCN(S(=O)(=O)c3ccccc3F)CC2)cc1	n	n	n	n	n	n
COc1ccc2oc(=O)cc(-c3cc4cccc(OC)c4o3)c2c1	n	n	n	n	n	n
CCN(CC)CCn1c(OC)cc(=O)[nH]c1=O	n	n	7	n	n	n
Cc1cc(NCc2ccccn2)n2nc(C)c(-c3ccccc3)c2n1	n	6	n	n	n	n
S=C(NCCc1ccccc1)Nc1cnc2ccccc2c1	n	n	n	n	n	n
O=C(Nc1cccc([N+](=O)[O-])c1)c1ccc2ccccc2c1O	n	6	n	n	n	n
CCC(=O)N1CCN(c2ccccc2NC(=O)COc2ccc(C(C)C)cc2)CC1	n	n	n	n	n	n
COc1ccccc1NC(=O)CSc1c2c(nc3ccccc13)CCC2	-10	n	n	n	n	n
O=C(Nc1cccc(N=Cc2cc(Cl)cc(Br)c2O)c1)c1ccco1	n	n	17	n	n	n
O=C(COC(=O)C1(c2cccc(F)c2)CCCC1)NCc1cccs1	-5.27	n	n	n	n	n
CN(CC(=O)Nc1ccccc1N1CCCC1)S(=O)(=O)c1ccc(F)cc1	n	n	n	n	n	n
C=CC[C@H](CC(=O)N(CCO)Cc1ccccc1)C(=O)N[C@H](COC(=O)[C@@H](CC=C)CC(=O)OC(C)(C)C)c1ccccc1	x	x	x	x	x	n
CC(CCc1ccc(O)cc1)NC1C2CC3CC(C2)CC1C3 (centres undefined)	n	n	n	n	n	n
